Test results reported in ChEMBL document CHEMBL1800057, “Discovery of dual inducible/neuronal nitric oxide synthase (iNOS/nNOS) inhibitor development candidate 4-((2-cyclobutyl-1H-imidazo[4,5-b]pyrazin-1-yl)methyl)-7,8-difluoroquinolin-2(1H)-one (KD7332) part 2: identification of a novel, potent, and selective series of benzimidazole-quinolinone …” (J Med Chem, 2010).

Columns and labels:
[1] = species: Homo sapiens; assay: Ratio of IC50 for human eNOS to EC50 for human iNOS
[2] = molecular target: T1, Nitric oxide synthase 3 (Homo sapiens, UniProt P29474); assay: Inhibition of human eNOS expressed in HEK293 cells assessed as inhibition A23187 induced nitric oxide production incubated for 24 hrs measured after 18 hrs of […] challenge using 2,3-diaminonaphthalene by fluorescence assay; type: cell-based
T1 sequence (P29474 whole entry): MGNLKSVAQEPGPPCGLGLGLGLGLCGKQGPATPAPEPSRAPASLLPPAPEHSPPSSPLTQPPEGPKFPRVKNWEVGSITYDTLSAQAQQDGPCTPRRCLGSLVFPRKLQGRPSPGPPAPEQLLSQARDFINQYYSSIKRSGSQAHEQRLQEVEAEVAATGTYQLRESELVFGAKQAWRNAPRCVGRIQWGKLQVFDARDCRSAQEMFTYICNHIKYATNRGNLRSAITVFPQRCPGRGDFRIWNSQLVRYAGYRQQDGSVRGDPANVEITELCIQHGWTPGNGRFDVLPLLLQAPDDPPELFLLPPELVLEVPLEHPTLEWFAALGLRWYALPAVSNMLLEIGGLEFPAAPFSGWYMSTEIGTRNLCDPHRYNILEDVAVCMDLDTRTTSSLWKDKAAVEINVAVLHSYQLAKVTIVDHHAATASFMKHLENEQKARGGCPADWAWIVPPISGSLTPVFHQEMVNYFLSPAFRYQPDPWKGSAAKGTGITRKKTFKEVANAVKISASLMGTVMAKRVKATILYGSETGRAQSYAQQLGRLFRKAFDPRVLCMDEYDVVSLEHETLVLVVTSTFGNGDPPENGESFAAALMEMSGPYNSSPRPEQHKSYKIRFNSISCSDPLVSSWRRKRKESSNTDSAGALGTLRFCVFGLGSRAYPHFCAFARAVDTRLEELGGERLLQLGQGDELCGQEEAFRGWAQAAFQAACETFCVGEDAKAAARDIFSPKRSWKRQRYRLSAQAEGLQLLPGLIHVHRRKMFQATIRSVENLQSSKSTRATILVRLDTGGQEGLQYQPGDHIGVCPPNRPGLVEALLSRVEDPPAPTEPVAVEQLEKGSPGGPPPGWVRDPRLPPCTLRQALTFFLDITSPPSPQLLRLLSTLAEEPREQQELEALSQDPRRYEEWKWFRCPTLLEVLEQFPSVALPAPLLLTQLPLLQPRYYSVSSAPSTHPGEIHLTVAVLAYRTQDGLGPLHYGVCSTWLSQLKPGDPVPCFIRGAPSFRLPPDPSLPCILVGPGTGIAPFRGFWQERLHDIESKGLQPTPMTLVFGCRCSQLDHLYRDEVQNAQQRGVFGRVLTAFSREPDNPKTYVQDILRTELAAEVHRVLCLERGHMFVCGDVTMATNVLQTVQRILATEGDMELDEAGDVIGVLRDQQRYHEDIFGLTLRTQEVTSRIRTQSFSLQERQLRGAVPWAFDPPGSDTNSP
Procedure, shortened: (§1)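 HEK293 cells transfected for 4 h at 37 °C with human nNOS (10 μg) or human eNOS (15 μg) plasmid (Fugene 6, 3:1). Cells replated at 5e5 cells/mL and dosed with compound at once; SEITU (100 μM final) as positive control. After 24 h, cells activated with A23187 (83 nM final) for eNOS or ionomycin (30 μM final) for nNOS. NO read 18 h later as nitrite-DAN fluorescence.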

[3] = species: Homo sapiens; assay: Ratio of IC50 for human nNOS to EC50 for human iNOS
[4] = tested on: Liver; assay: Half life in mouse liver microsomes assessed as formation of oxidation product and glucuronide conjugate; type: ADME, Microsome
Procedure, shortened: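 Mouse liver microsomes run under combined phase I oxidation and phase II glucuronide conjugation; half-life reported in minutes.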

[5] = molecular target: T2, Nitric oxide synthase 1 (Homo sapiens, UniProt P29475); assay: Inhibition of human nNOS expressed in HEK293 cells assessed as inhibition ionomycin induced nitric oxide production incubated for 24 hrs measured after 18 hrs of ionomycin challenge using 2,3-diaminonaphthalene by fluorescence assay; type: cell-based; procedure, shortened: as §1
T2 sequence (P29475 whole entry): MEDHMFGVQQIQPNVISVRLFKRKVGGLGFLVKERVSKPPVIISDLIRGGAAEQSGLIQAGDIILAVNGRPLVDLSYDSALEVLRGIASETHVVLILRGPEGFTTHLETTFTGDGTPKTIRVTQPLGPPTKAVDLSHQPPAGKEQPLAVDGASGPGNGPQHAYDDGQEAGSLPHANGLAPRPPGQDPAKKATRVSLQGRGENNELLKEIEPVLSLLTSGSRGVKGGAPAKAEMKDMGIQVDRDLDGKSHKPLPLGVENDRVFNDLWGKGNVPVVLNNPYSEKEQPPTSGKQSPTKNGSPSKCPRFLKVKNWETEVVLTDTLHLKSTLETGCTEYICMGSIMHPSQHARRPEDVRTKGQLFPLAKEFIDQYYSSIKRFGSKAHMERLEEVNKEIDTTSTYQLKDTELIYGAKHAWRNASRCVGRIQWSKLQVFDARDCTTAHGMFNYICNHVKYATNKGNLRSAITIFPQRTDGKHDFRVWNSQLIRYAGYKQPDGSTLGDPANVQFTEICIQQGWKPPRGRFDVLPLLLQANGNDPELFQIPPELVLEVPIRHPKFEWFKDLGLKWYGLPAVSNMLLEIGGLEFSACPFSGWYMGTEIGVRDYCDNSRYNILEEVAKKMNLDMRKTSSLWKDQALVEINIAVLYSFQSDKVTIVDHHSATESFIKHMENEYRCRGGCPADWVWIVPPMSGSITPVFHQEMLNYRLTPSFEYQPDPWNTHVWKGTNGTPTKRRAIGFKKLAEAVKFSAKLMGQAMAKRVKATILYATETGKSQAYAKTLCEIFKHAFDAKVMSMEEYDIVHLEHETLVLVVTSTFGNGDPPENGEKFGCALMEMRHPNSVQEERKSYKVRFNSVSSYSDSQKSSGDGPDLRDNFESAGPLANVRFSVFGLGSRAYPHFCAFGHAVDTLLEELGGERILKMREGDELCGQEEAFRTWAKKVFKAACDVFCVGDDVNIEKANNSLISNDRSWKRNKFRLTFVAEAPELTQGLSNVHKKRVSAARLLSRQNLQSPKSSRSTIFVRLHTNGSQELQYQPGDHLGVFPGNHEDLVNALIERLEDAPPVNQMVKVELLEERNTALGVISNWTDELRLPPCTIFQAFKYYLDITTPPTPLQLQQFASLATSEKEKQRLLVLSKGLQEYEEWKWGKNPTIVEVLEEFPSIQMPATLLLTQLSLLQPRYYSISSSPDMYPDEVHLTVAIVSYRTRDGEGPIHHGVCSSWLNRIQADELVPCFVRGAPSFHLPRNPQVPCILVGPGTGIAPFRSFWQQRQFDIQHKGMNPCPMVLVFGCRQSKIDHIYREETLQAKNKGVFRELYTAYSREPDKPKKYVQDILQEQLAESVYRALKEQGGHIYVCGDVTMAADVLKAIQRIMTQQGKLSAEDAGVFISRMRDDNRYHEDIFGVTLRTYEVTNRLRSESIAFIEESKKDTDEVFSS

[6] = molecular target: Nitric oxide synthase, inducible (Homo sapiens, UniProt P35228); assay: Inhibition of human iNOS expressed in HEK293 cells assessed as inhibition of nitric oxide production after 18 hrs using 2,3-diaminonaphthalene by fluorescence assay; type: cell-based
Nitric oxide synthase, inducible, sequence (P35228 whole entry): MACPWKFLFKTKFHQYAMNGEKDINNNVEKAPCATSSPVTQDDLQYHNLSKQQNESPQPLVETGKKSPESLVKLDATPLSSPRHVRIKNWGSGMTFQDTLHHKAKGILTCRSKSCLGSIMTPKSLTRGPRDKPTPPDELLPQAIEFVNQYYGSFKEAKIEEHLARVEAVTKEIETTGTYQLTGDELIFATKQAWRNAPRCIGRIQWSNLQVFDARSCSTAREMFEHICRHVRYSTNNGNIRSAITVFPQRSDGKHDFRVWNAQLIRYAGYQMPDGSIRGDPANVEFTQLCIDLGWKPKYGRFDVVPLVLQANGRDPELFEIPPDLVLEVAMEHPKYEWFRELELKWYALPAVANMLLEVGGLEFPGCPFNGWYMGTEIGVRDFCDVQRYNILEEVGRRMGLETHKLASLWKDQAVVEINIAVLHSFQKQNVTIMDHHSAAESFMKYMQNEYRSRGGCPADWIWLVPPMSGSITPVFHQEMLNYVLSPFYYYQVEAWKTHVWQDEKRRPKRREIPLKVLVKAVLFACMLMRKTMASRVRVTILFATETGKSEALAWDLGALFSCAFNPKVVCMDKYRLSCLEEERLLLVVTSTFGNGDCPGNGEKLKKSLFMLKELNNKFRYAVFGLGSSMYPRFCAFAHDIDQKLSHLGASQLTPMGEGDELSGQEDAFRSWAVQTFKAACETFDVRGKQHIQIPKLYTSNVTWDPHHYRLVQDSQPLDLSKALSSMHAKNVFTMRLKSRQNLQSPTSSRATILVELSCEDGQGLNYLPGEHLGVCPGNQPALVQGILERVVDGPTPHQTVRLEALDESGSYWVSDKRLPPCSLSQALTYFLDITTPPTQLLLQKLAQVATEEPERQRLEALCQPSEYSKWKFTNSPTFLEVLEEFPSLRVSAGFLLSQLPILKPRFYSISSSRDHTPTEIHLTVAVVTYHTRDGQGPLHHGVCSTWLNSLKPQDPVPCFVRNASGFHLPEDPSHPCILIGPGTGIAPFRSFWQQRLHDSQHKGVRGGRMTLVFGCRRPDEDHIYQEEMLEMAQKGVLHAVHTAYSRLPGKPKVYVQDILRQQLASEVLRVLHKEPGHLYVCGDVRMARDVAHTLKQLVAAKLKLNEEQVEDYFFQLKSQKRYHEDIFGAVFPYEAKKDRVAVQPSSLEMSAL
Procedure, shortened: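 HEK293 cells grown to ~70% confluence in DMEM/10% FBS with pen/strep, transiently transfected with 10 μg human or murine iNOS plasmid plus Fugene 6 for 4 h at 37 °C, 10% CO2. Cells replated at 5e5 cells/mL and dosed with compound at once; 1400W (100 μM final) as positive control. After 18 h, DAN (10 μg/mL final) in HCl (0.1 N final) added for 20 min at room temperature. Fluorescence read after NaOH (0.12 N final).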

[7] = molecular target: T3, Nitric oxide synthase 3 (Homo sapiens) (UniProt P29474); assay: Inhibition of human eNOS expressed in HEK293 cells assessed as inhibition A23187 induced nitric oxide production at 100 uM incubated for 24 hrs measured after 18 hrs of […] challenge using 2,3-diaminonaphthalene by fluorescence assay; type: cell-based
T3 sequence (whole entry): T1 sequence (P29474 whole entry)

[8] = molecular target: T2, Nitric oxide synthase 1; assay: Inhibition of human nNOS expressed in HEK293 cells assessed as inhibition ionomycin induced nitric oxide production at 10 uM incubated for 24 hrs measured after 18 hrs of ionomycin challenge using 2,3-diaminonaphthalene by fluorescence assay; type: cell-based

SMILES	Ratio EC50 [1]	EC50 [2] [µM]	Ratio EC50 [3]	t1/2 [4] [min]	EC50 [5] [nM]	EC50 [6] [nM]	inhibition [7] [%]	inhibition [8] [%]
CC(C)Cc1nc2nccnc2n1Cc1cc(=O)[nH]c2c(F)cccc12	> 350	> 100	23	> 120	6800	290		
CC(C)CCc1nc2ccccc2n1Cc1cc(=O)[nH]c2c(F)c(F)ccc12	> 74	> 100	0.5	> 120	650	1360	< 50	
O=c1cc(Cn2c(C3CC(F)(F)C3)nc3nccnc32)c2cccc(F)c2[nH]1	> 460		14					
O=c1cc(Cn2c(C3CCCC3)nc3nccnc32)c2ccc(F)c(F)c2[nH]1	> 360	> 100	3.6	> 120	1000	280		
CCc1nc2ccccc2n1Cc1cc(=O)[nH]c2c(F)c(F)ccc12	0.4	1.6	> 2	> 120	> 10000	4300		< 50
O=c1cc(Cn2c(C3CCC3)nc3c(C(F)(F)F)ccnc32)c2ccc(F)c(F)c2[nH]1	> 670	> 100	13	86	2000	150	< 50	
CC(C)Cc1nc2nccnc2n1Cc1cc(=O)[nH]c2c(F)c(F)ccc12	440		3.4					
O=c1cc(Cn2c(CC3CC3)nc3ccccc32)c2ccc(F)c(F)c2[nH]1	6.5	3.9	1.6	> 120	950	600		
O=c1cc(Cn2c(C3CCC3)nc3ncccc32)c2ccc(F)c(F)c2[nH]1	15	8.8	0.9	> 120	520	590		
CCCc1nc2ccccc2n1Cc1cc(=O)[nH]c2c(F)c(F)ccc12	1.8	1.3	0.9	> 120	690	730		
O=c1cc(Cn2c(C3CCCCC3)nc3ccccc32)c2ccc(F)c(F)c2[nH]1	> 11	> 100	0.6	> 120	5000	8900	< 50	
CC(C)c1nc2nccnc2n1Cc1cc(=O)[nH]c2c(F)c(F)ccc12	15	13	0.7	> 120	610	850		
O=c1cc(Cn2c(-c3cccnc3)nc3ccccc32)c2ccc(F)c(F)c2[nH]1	> 11	> 100	> 1	> 120	> 10000	9300	< 50	< 50
Cc1ccncc1-c1nc2ccccc2n1Cc1cc(=O)[nH]c2c(F)c(F)ccc12	> 8	> 100	> 1	> 120	> 10000	12000	< 50	< 50
Cc1ncsc1C(=O)N(Cc1cc(=O)[nH]c2c(F)cccc12)c1ccccc1	> 500		> 50					
Cc1cnccc1-c1nc2ccccc2n1Cc1cc(=O)[nH]c2c(F)c(F)ccc12	3.8	1.3	2.9	> 120	990	340		
Cc1ncsc1-c1nc2ccccc2n1Cc1cc(=O)[nH]c2c(F)cccc12	4.1	15	1.2	> 120	4300	3700		
Cn1cncc1-c1nc2ccccc2n1Cc1cc(=O)[nH]c2c(F)c(F)ccc12	1	5.8	5.3	> 120	> 10000	5900		< 50
O=c1cc(Cn2c(C3CCC3)nc3c(Cl)ccnc32)c2ccc(F)c(F)c2[nH]1	> 370	> 100	2.8	36	760	270	< 50	
O=c1cc(Cn2c(C3CCC3)nc3ccncc32)c2ccc(F)c(F)c2[nH]1	> 220	> 100	1.6		730	460	< 50	
O=c1cc(Cn2c(C3CC(F)(F)C3)nc3nccnc32)c2ccc(F)c(F)c2[nH]1	77	9.2	9.2	> 120	1100	120		
O=c1cc(Cn2c(C3CCC3)nc3cnccc32)c2ccc(F)c(F)c2[nH]1	1.2	21	1.3	> 120	24000	18000		
Cc1ccnc2c1nc(C1CCC1)n2Cc1cc(=O)[nH]c2c(F)c(F)ccc12	> 800	> 100		92	1600	270	< 50	
O=c1cc(Cn2c(C3CCCC3)nc3ccccc32)c2ccc(F)c(F)c2[nH]1	> 133	> 100	1	> 120	770	750	< 50	
O=c1cc(Cn2c(C3CC3)nc3ccccc32)c2ccc(F)c(F)c2[nH]1	4.3	6.8	0.9	> 120	1400	1600		
O=c1cc(Cn2c(C3CCC3)nc3cccnc32)c2ccc(F)c(F)c2[nH]1	> 560	> 100	7.2	50	1300	180	< 50	
O=c1cc(Cn2c(-c3ccncc3)nc3ccccc32)c2ccc(F)c(F)c2[nH]1	1.9	4.2	1.3	64	2900	2200		
COc1ccnc2c1nc(C1CCC1)n2Cc1cc(=O)[nH]c2c(F)c(F)ccc12	> 480	> 100	6.2	> 120	1300	210	< 50	
O=c1cc(Cn2c(CC3CCC3)nc3ccccc32)c2ccc(F)c(F)c2[nH]1	5.4	2.9	1.2	28	650	540		
